From PubChem
Hits are enriched below; roughly 3.5% of the tested compounds scored in any of these assays.
RGS4 act: RGS4 potentiators or activators, primary screen, cell-based, HEK293 M3R inducible RGS4, calcium flux. B-score at 10 µM. carbachol calcium flux Fluo4; stronger effect = lower value. 310,000 tested, 0.92% active. AID 463111, 2010;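 active = B-score of the integrated calcium signal more than 4 SD below the library mean, with starting fluorescence not abnormally high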;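 also: negative B-score means reduced calcium response which marks RGS4 activation or potentiation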
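Assay system: HEK293 FlpIn-TREx cells, stable M3R, doxycycline-inducible RGS4 / Probe or stimulus: carbachol, ECmax concentration / Times: overnight RGS4 induction, 30 min dye load 37 °C, 20 min compound RT / Signal: kinetic calcium fluorescence imaging with Fluo4-AM dye, 2 µM / Measure: Agonist-evoked peak-minus-minimum fluorescence over baseline, integrated ratio, B score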
MrgX1 agonist: agonists of human MrgX1 receptor, primary screen, HEK293 cells, Fluo-4 calcium flux; Mas-related G-protein coupled receptor member X1 (Homo sapiens), Q96LB2; Fluo-4 calcium fluorescence, agonist mode; stronger effect = higher value; B-score at 10 µM; 310,000 tested, 0.44% active; AID 588627, 2011;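 active = calcium response B-score plate-corrected fluorescence ratio at least 3 library SD, with starting fluorescence B-score inside 5 SD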
Target sequence (Q96LB2 whole entry, looked up): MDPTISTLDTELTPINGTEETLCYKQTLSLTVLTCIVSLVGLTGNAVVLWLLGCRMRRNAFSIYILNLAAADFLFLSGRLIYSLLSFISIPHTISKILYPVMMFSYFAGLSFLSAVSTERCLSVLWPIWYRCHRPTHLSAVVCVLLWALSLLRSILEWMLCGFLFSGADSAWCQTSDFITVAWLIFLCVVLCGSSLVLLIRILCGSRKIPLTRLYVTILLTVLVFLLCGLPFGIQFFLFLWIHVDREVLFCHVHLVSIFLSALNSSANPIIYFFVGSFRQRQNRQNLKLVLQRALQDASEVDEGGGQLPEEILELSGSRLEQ
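Assay system: stable human MrgX1 HEK293 cell line. Quantity: 15,000 cells per well. Schedule: cells plated overnight, dye loaded 0.5 h 37 °C, 0.5 h room temperature. Detection: Fluo-4 NW calcium-flux fluorescence, kinetic read. Read-out basis: peak-minus-minimum fluorescence over baseline, converted to B scores. Control set: positive and negative control wells on each plate.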
MrgX1 antagonist: antagonists of human MrgX1 receptor, primary screen, HEK293 cells, Fluo-4 calcium flux; BAM8-22 antagonism; stronger effect = lower value; B-score at 10 µM; 310,000 tested, 1.3% active; AID 588676, 2011;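 active = calcium-response B-score plate-corrected more than 3 library SD below zero, starting fluorescence within 5 deviations, no agonist response on first addition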;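 also: peak minus trough fluorescence over baseline after final BAM8-22 challenge near maximal dose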
MrgX1 PAM: positive allosteric modulators of MrgX1, primary screen, HEK293 cells, Fluo-4 calcium flux. Mas-related G-protein coupled receptor member X1 (Homo sapiens), Q96LB2. FDSS; stronger effect = higher value. B-score at 10 µM. 310,000 tested, 0.63% active;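 active = plate-corrected calcium response at least 3 library SD above typical, normal starting fluorescence, not activating the receptor alone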;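 also: compound read alongside a low EC10 to EC30 dose of BAM8-22 agonist; peak minus trough fluorescence over baseline measured at the second addition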
RGS4 inh: RGS4 inhibitors, primary screen, cell-based, HEK293 M3R inducible RGS4, calcium flux. Fluo-4 calcium flux; stronger effect = higher value; triggered by carbachol at its EC20. 310,000 tested, 0.45% active. B-score at 10 µM. Regulator of G-protein signaling 4 (Homo sapiens), P49798;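 active = B-score, a plate-corrected calcium signal, over three deviations above library mean, with baseline fluorescence within five deviations of library mean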;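 also: RGS4 expression induced by doxycycline in cells with stable M3 receptor; B-score is computed from the integrated fluorescence ratio over baseline after carbachol; higher B-score means a larger calcium signal and so more RGS4 inhibition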
Target sequence (P49798 whole entry, looked up): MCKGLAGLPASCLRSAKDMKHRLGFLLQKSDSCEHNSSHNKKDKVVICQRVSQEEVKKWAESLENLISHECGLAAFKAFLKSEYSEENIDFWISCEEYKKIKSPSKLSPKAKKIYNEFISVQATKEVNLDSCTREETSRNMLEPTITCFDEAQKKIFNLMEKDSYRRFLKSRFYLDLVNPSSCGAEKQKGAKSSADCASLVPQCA
MrgX1 ant reconf: MrgX1 receptor antagonists, duplicate retest, confirmation, HEK293 cells, Fluo-4 calcium flux | shares compounds with MrgX1 antagonist | BAM8-22 calcium flux; stronger effect = lower value | remaining BAM8-22 calcium response % of control (stronger effect = lower value), % at 10 µM | 2,300 tested, 19% active;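 active = remaining agonist calcium response no higher than 100% minus 3 SD of agonist-only control wells, with starting fluorescence near control levels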;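 also: agonist BAM8-22 given at a near maximal EC90 to ECmax level; peak minus minimum fluorescence divided by baseline after agonist addition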
HEK293 Ca flux: nonspecific calcium signal in parental HEK293, confirmation, counter-screen for MrgX1 antagonist project, parental HEK293 cells, Fluo-4 calcium flux; 4,000 tested, 2% active; AID 624111, 2012; Fluo-4 calcium fluorescence, FDSS; fluorescence ratio F(max-min)/F0 at 10 µM; shares compounds with MrgX1 antagonist;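 active = duplicate-averaged calcium fluorescence ratio at least three times the standard deviation of buffer wells, a nonspecific response in parental cells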
HEK293 Ca counter: calcium response in parental HEK293 cells, primary screen, counter-screen for MrgX1 allosteric activator project, cell-based, Fluo-4 calcium flux, duplicate; shares compounds with MrgX1 antagonist; 4,000 tested, 0.4% active; fluorescence ratio F(max-min)/F0 at 10 µM; Fluo-4 fluorescence ratio; stronger effect = higher value;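 active = calcium fluorescence ratio, averaged over duplicates, at least 3 SD of the buffer-well ratio, meaning a nonspecific response in receptor-free cells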;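 also: untransfected parental HEK293 lacking MrgX1 used as counterscreen for MrgX1 allosteric activators; fluorescence change taken during the second addition on a kinetic imager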
HEK293 Ca cntr2: calcium response in parental HEK293 cells, primary screen, counter-screen for MrgX1 agonist project, cell-based, Fluo-4 calcium flux, duplicate, agonist mode. fluorescence ratio F(max-min)/F0 at 10 µM. Fluo-4 calcium fluorescence (FDSS); stronger effect = higher value. AID 624115, 2012. 4,000 tested, 8.7% active. shares compounds with MrgX1 antagonist;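 active = calcium fluorescence ratio at least three times the spread of buffer wells, meaning a non-specific response in parental cells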
Numbers without * were called inactive; i = inactive; x = no result shown; ! = a repeat was not active.

SMILES	RGS4 act	MrgX1 agonist	MrgX1 antagonist	MrgX1 PAM	RGS4 inh	MrgX1 ant reconf	HEK293 Ca flux	HEK293 Ca counter	HEK293 Ca cntr2
O=C(Cc1ccccc1)Nc1ccc(NC(=O)c2ccccc2)c(Cl)c1	i	i	i	i	i	x	x	x	x
CCCCCCCCN1[C@@H](CC(=O)OC)c2cc(F)ccc2S1(=O)=O	i	i	i	i	i	x	x	x	x
Cc1nc2cc(Cl)c(Cl)cc2n1-c1ccccn1	i	i	i	i	i	x	x	x	x
Cc1c(C)c2c(OCC(=O)O)cc3c(c2oc1=O)CCC(C)(C)O3	i	i	i	i	i	x	x	x	x
CCC(=O)OC1(C)C(=O)C=C2C=C(CCCCNC(=O)OC(C)(C)C)OC=C2C1=O (stereo not given)	i	i	i	i	i	x	x	x	x
COc1ccc(Nc2nc(NCCO)nc(N3CCCC3)n2)cc1	i	i	-5.5*	i	i	i	i	i	i
Nc1nc(Nc2ccccc2)nc(NC2CCCCC2)c1[N+](=O)[O-]	i	i	i	i	i	x	x	x	x
CCN(C(=O)c1c(-c2ccccc2)noc1C)c1ccccc1	i	i	-4.6*	i	i	i	i	i	i
FC(F)(F)c1ccccc1NC(=S)N1CCN(Cc2ccc3c(c2)OCO3)CC1	i	i	-7.4*	i	i	i	i	i	i
Cc1cc(C(=O)N2CC=C(c3ccccc3)CC2)c2ccccc2n1	i	i	-4.7*	i	i	i	i	i	i
CCCSc1nc(C)c2cc(C)cc(C)c2n1	i	i	i	i	i	x	x	x	x
COc1ccccc1CNC(=O)COc1cc2c(c3oc(=O)cc(C)c13)CCC(C)(C)O2	i	i	-7.6*	i	i	62%*	i	i	i
CCN(CC)CCN1C(=O)Cn2c(C)c(C)c3cccc1c32	i	i	-5*!	i	i	i	i	i	i
Cc1c(C(=O)Nc2ccc3c(c2)OCO3)sc2ncn(CC(=O)N3CC(C)CC(C)C3)c(=O)c12 (stereo not given)	i	i	-6.5*	i	i	83%*	i	i	i
Cc1c(C(=O)N2CCN(Cc3ccc4c(c3)OCO4)CC2)sc2ncnc(N3CCN(c4ccccc4)CC3)c12	i	i	-10*	i	i	60%*	i	i	i
Cc1nn(C)c(C)c1S(=O)(=O)NC1CCCC1	i	i	i	i	i	x	x	x	x
Cc1ccc(-c2[nH]c3ccccc3c2SCCN)cc1	i	i	i	i	i	x	x	x	x
O=C(CNC(=O)c1ccccc1F)OCC(=O)c1ccc(Cl)s1	i	i	i	i	i	x	x	x	x
O=c1[nH]c2ccccc2nc1/C=C/c1ccc(F)cc1	i	i	-8*	i	i	i	i	i	i
O=C(CCC1CCCN(C(=O)CCC(F)(F)F)C1)NCc1ccc(F)c(F)c1 (stereo not given)	i	i	-4.8*	i	i	i	i	i	i
